# KCNK9 inh: inhibitors of human KCNK9 two-pore domain potassium channel; Q9NPC2; HEK293 KCNK9, FluxOR thallium flux fluorescence; active compounds read low; B-score at 10 µM; 1.2% of 310,000 active; AID 488922;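 active = ratio B-score over 3 SD below the library mean, with starting fluorescence within 5 SD of its mean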;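 also: negative B-score means less thallium flux so channel inhibition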
# Target sequence (Q9NPC2 whole entry, looked up, the tested form may be a part): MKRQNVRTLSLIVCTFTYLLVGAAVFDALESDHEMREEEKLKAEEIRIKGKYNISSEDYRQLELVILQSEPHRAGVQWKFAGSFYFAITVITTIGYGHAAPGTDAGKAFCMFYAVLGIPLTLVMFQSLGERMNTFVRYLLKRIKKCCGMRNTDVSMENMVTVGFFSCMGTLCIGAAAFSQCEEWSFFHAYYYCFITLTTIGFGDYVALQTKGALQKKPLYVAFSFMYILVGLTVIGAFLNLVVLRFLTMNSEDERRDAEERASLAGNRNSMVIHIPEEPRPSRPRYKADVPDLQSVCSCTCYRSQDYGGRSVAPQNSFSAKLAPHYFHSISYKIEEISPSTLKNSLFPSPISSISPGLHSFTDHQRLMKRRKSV
# KCNK3 block: human KCNK3 channel inhibition, primary screen | O14649 | CHO-KCNK3 thallium flux, FluxOR fluorescence; active compounds read low | B-score at 10 µM | 0.84% of 340,000 active | AID 602410;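 active = B-score under library mean minus 4 SD, starting fluorescence ratio at most library mean plus 5 SD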;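 also: more negative B-score means stronger inhibition of thallium flux through KCNK3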
# KCNQ1 block: human KCNQ1 channel inhibition; P51787; CHO-K1 KCNQ1, FluxOR thallium flux fluorescence; active compounds read high; B-score at 10 µM; 1.3% of 310,000 active;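 active = compounds whose thallium flux B-score, printed positive for inhibition, exceeds three library SD while starting fluorescence stays within three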;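 also: channel opened by potassium depolarization with thallium stimulus after 20 min compound exposure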
# Kir21 inh: blocks the mouse Kir2.1 inward-rectifier potassium channel; P35561; HEK293-Kir2.1, FluxOR thallium flux fluorescence; active compounds read low; B-score at 10 µM; 0.85% of 310,000 active;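 active = fluorescence ratio B-score at or below minus 3 SD of library scores, with starting-brightness B-score within 2 SD, cut at about -4.2 in these data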;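 also: channel flux triggered by added potassium and thallium sulfate stimulus; B-score of peak minus minimum fluorescence over baseline after thallium stimulus; more negative B-score means stronger Kir2.1 block with less thallium influx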
# hERG protect: compounds protecting human hERG from proarrhythmic drug block; Q12809; CHO-hERG, FluxOR thallium flux, dofetilide IC70 present; activation (rescue from dofetilide block), less the hit threshold, % at 10 µM; 0.51% of 310,000 active; AID 1511;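 active = activation above the mean of controls blocked by dofetilide plus 5 SD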;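 also: thallium influx through hERG after potassium depolarization seen as dye fluorescence rise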
# KCNQ1 act: potentiates or activates the human KCNQ1 potassium channel. P51787. CHO-K1 KCNQ1, thallium flux FluxOR fluorescence; active compounds read high. B-score at 10 µM. 0.35% of 310,000 active. AID 2648;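 active = fluorescence ratio B-score, a plate-corrected score, at least three library SD, with initial intensity B-score within 5 SD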
#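 Material: CHO-K1 cells stably expressing KCNQ1. Medium: assay buffer for compound exposure, DMSO matched across wells. Reagent: K+/Tl+ depolarizing stimulus. Compound dosing: single-concentration screen. Times: 37 °C overnight plating, 90-min dark dye load, 20-min compound pretreatment. Technique: FluxOR Tl+ flux fluorescence.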
# An asterisk follows results filed as active; i = inactive; . = not tested or not shown. Compounds with a hit are over-represented: about 3.7% of the library has one in this group of screens.
SMILES,KCNK9 inh,KCNK3 block,KCNQ1 block,Kir21 inh,hERG protect,KCNQ1 act
CCOCCCNC(=S)NCCCNc1nc2ccc(C)cc2cc1C#N,i,.,i,0.14,-14,i
Cc1ccc(NC(=O)Nc2ccccc2F)cc1S(=O)(=O)N1CCOCC1,.,-10*,.,.,.,.
C=CCc1c(C)nc2c(C)cccc2c1SC(=N)N,i,i,i,0.64,0,i
CCOC(=O)c1sc2nc(C)nc(NCc3cccnc3)c2c1C,i,i,i,0.03,-6,i
CCOc1ccccc1NC(=O)N1CCCC(c2nc(-c3ccc(C)o3)no2)C1 (stereo unspecified),i,i,i,-0.39,-16,i
COC(=O)C1=C(C)NC(C)=C(C(=O)OCC2CCCO2)C1c1cccc(Br)c1 (stereo unspecified),i,i,i,-2.5,-16,i
O=C(CSc1ccc(-c2ccc(Br)cc2)nn1)N1CCOCC1,i,i,i,-0.1,5.0*,i
CN1CCN(c2nc(-c3ccccc3)c3cc(Cl)ccc3n2)CC1,i,i,i,-9.6*,-20,i
CCOC(=O)c1cnc(SC)nc1Sc1ccccc1Cl,i,i,6*,-0.75,-10,i
CC(C)CNC(=S)NC(=O)c1ccc(Cl)cc1Cl,i,i,i,-1.6,-10,10*
CCC(NC(=O)Nc1nnc(C(F)(F)F)s1)(C(F)(F)F)C(F)(F)F,i,i,i,-4.5*,-50,i
COc1cc2c(c(NC(C)=O)c1)N(C(C)=O)CCC2,.,i,.,.,.,.
CN1C(=O)NC(c2ccccc2[N+](=O)[O-])C2=C1CCCC2=O (stereo unspecified),i,i,6*,-1.8,-15,i
CCCCCCn1c(=O)[nH]c2c(c1=O)CCC2,i,i,i,0.46,-9,i
O=C(COC(=O)c1ccc(O)cc1O)N=c1sccn1Cc1ccccc1Cl,-6.9*,i,i,-1.9,-10,i
O=C(Nc1cc(Cl)ccc1Oc1ccccc1)c1ccccc1F,i,i,6*,0.05,-5,i
CCN(CC(=O)Nc1c(F)cccc1F)C(=O)CSc1ccc(F)cc1,i,i,i,1.7,-7,i
COc1ccccc1N1CCN(c2ccc3ccccc3n2)CC1,i,i,i,2,-4,i
COC(=O)c1cnn(-c2ccc(F)cc2F)c1/C=N/NC(=S)NC(C)(C)C,-7*,i,i,0.01,-4,i
Clc1ccc2nc(N3CCNCC3)nc(-c3ccccc3)c2c1,i,i,i,-4.9*,-31,i
Cc1ccc(OC(C)C(=O)N2CCc3ccccc32)cc1 (stereo unspecified),i,i,i,0.56,-4,i
COc1ccc2c(c1)N(S(=O)(=O)c1ccccc1)CCC2=O,i,i,i,-6.5*,-4,i
Cc1cccc(CCNC(=O)C2CCC(=O)N(Cc3ccccc3F)C2)n1 (stereo unspecified),i,i,i,1.3,-7,i
CCN(CC)C(=S)SSC(=S)N(CC)CC,i,i,i,-4.5*,-22,i
COc1ccc(C2/C=C\CN(Cc3ccco3)CC(=O)N2Cc2ccc(F)cc2)cc1 (stereo unspecified),-6.9*,i,i,-0.84,-7,i
SMILES,KCNK9 inh,KCNK3 block,KCNQ1 block,Kir21 inh,hERG protect,KCNQ1 act
COc1cc2c(cc1OC)CN(c1nc(-c3cccnc3)nc3ccccc13)CC2,-7.5*,i,i,-2.6,-31,i
CCOc1ccc(NC(=O)CCN2CCN(C)CC2)cc1,i,i,i,-0.54,-11,i
COc1ccc(C)cc1NS(=O)(=O)c1ccc(NS(=O)(=O)c2ccc(NC(C)=O)cc2)cc1,i,i,i,-0.31,-9,i
O=C(CN(CC1CCCO1)C(=O)CNS(=O)(=O)c1ccccc1)NCc1ccco1 (stereo unspecified),i,i,i,-0.85,7.2*,i
CCCOc1ccc(-c2c(C(=O)N/N=C/c3ccccc3OCC)nnn2-c2nonc2N)cc1,i,i,i,0.19,37*,i
COc1ccc(CCNC/C=C/c2ccccc2)cc1,i,i,i,-8.4*,-1,i
COCCN(C(=O)COC(=O)CSc1ccc(Cl)cc1)c1c(N)n(CC(C)C)c(=O)[nH]c1=O,.,i,.,.,.,.
O=C(/C=C/c1ccc([N+](=O)[O-])cc1)NCCOc1ccc(F)cc1,i,i,i,0,5.5*,i
CCCCn1c(N)c(C(=S)NC(=O)CC(C)(C)C)c(=O)n(C)c1=O,i,i,i,0,25*,18*
Cc1ccc(C(C)C)c(OCCN)c1,i,i,i,-0.6,-4,i
COc1ccc(-c2noc(N3CCCC(C(=O)Nc4cc(F)ccc4F)C3)n2)cc1 (stereo unspecified),i,i,i,0.09,-5,i
COc1ccccc1NC(=O)C1CC(C(C)C)OC1=O (stereo unspecified),i,i,i,-1.4,-3,i
COCc1cc(C(C)=O)ccc1OCC(=O)Nc1ccc(NC(C)=O)cc1,i,i,i,-0.2,-7,i
O=C(NC(=S)N1CCN(c2ccc(F)cc2)CC1)c1cccs1,i,i,i,0.55,15*,13*
NS(=O)(=O)c1cccc(NC(=O)COC(=O)Cc2ccc(S(=O)(=O)N3CCOCC3)s2)c1,.,i,.,.,.,.
[O-][n+]1c2c(c3c4non(O)c4ccc31)CCCC2,i,i,6*,-4.7,-20,i
CCOc1ccc(-n2cc(C(=O)Nc3cccc(C)n3)c3cc(OC)c(OC)cc3c2=O)cc1,i,i,i,0.93,-14,13*
COc1cc(CN2CCCC(N3CCN(c4ccccc4C)CC3)C2)ccc1O (stereo unspecified),i,i,i,0.92,-8,i
Cc1cc(C)c(S(=O)(=O)NCC(c2ccco2)N2CCc3ccccc3C2)c(C)c1 (stereo unspecified),-6.8*,i,i,0.04,-3,i
COc1cc(C(CC(=O)Nc2ccc(C)cn2)N2Cc3ccccc3C2=O)cc(OC)c1OC (stereo unspecified),i,i,i,-1.8,-6,i
COc1ccc(CCNC(=O)c2ccc3c(c2)NC(=O)C(CSCc2cc(C)ccc2C)N3)cc1OC (stereo unspecified),i,.,i,1.9,-13,i
Cc1cccc(NC(=O)c2ccc(Cl)c(S(=O)(=O)N3CCc4ccccc43)c2)n1,.,-11*,.,.,.,.
CCN(CC)c1ccc(/C=C(\C#N)c2ccccn2)cc1,i,-11*,6*,-3.6,-18,i

# Compound activity as filed in PubChem.
